The text below walks through data of paper PMC5962930 (ACS Chemical Biology, 2018).

The test system of one assay is Aplysia feeding network. Kind of assay: Feeding network. The format is cell-based. As to conditions: intact buccal and cerebral ganglia; peptide perfusion vs control. A digest of the protocol:
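Intact buccal plus cerebral ganglia were recorded intra- and extracellularly during peptide perfusion. A peptide scored active when perfusion gave statistically higher circuit activity than control without peptide. Means were compared by repeated-measures one-way ANOVA, assuming sphericity, with Bonferroni post test.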

Another assay addresses T1, apALNR (Aplysia californica, UniProt A0ABM0K1K5).
T1 sequence (A0ABM0K1K5 1-578): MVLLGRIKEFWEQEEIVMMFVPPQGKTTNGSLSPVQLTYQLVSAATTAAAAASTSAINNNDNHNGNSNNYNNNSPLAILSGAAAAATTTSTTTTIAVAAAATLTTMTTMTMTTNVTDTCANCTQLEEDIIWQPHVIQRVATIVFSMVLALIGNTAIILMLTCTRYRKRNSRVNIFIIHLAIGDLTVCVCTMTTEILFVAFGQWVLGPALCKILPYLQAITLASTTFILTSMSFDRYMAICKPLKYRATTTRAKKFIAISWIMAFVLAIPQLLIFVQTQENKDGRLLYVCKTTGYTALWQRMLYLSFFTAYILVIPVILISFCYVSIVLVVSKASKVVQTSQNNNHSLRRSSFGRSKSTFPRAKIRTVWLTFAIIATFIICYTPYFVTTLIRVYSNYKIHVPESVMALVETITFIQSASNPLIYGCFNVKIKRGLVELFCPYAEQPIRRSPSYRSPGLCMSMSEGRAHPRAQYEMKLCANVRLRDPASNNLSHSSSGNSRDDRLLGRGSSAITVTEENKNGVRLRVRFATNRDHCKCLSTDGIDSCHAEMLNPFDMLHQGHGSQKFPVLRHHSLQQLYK
In kind it is cell-based.

In general, EC50 refers to the concentration giving half of the maximal effect. A low value points to greater potency. Regarding H-SYADSKDEESNAALSDFAED-OH, the “feeding network (electrophys.)” value in the assay on Aplysia feeding network is on record as “not active”. For the same substance, the EC50 on apALNR was > 50 µM.
